# From PubChem BioAssay
# VIM-2 inhibitor: blocks Pseudomonas aeruginosa VIM-2 metallo-beta-lactamase. purified VIM-2, nitrocefin hydrolysis, epi-absorbance fluorescence. inhibition, % at 5.6 µM. 0.89% of 290,000 active;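 active = inhibition above the mean of all tested compounds plus 3 SD, cutoff set per screening run, cut at about 7.5% in these data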;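 note: red hydrolysis product quenches plate fluorescence so inhibitors raise well fluorescence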
# sPLA2-III inh: Blocks human group III sPLA2 activity. Q9NZ20. QFRET BODIPY PC-A2 liposome hydrolysis, fluorescence. inhibition, % at 12.2 µM. 0.56% of 370,000 active;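 active = inhibition above mean plus 3 SD of compounds lying within the high and low control bounds, cut at about 19% in these data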
# IMP-1 inhibitor: blocks Pseudomonas aeruginosa IMP-1 metallo-beta-lactamase. AID 1556. purified IMP-1, nitrocefin hydrolysis, epi-absorbance fluorescence. inhibition, % at 5.6 µM. 0.45% of 290,000 active;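 active = inhibition above the mean plus 3 SD of all compounds in the same screening run, cut at about 4.5% in these data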
#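 System: Purified recombinant IMP-1 metallo-beta-lactamase enzyme | Measured by: Fluorescence quenching readout, ex 480/em 530 nm | Replication: Singlicate | Incubation: 15 min preincubation plus 25 min reaction at 25 °C | Evaluation: Percent inhibition from optical density relative to buffer-blank wells | Benchmarks: DMSO with and without IMP-1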
# PfM18AAP inh: PfM18AAP enzyme inhibition; recombinant PfM18AAP, H-Glu-NHMec fluorogenic cleavage; inhibition, % at 7.35 µM; 1.2% of 290,000 active;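 active = inhibition above the campaign mean inhibition over all tested compounds plus 3 SD, cut at about 28% in these data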
# VIM-2 inh confirm: VIM-2 inhibition, confirmation assay; shares compounds with IMP-1 inhibitor; purified VIM-2 enzyme, nitrocefin absorbance; inhibition, % at 5.6 µM; 73% of 200 active; in the data active = inhibition above about 8%
# TEM-1 counter: blocks E. coli TEM-1 beta-lactamase, VIM-2 IMP-1 counter-screen; nitrocefin absorbance inhibition; shares compounds with IMP-1 inhibitor; inhibition, % at 5.6 µM; AID 2184; 50% of 200 active; in the data active = inhibition above about 0.66%
# Target sequence (P62593 whole entry, looked up): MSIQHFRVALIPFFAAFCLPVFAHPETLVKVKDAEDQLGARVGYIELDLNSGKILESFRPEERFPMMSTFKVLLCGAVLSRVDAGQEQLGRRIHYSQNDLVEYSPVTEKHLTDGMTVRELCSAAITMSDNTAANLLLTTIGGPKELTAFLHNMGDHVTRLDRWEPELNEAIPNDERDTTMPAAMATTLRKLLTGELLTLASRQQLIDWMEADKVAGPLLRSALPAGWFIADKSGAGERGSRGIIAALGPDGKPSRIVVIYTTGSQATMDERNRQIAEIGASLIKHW
# IMP-1 inh conf: confirmation of P. aeruginosa IMP-1 metallo-beta-lactamase inhibitors; shares compounds with IMP-1 inhibitor; inhibition, % at 5.6 µM; 60% of 200 active; purified IMP-1 enzyme, absorbance substrate hydrolysis; AID 2189; in the data active = inhibition above about 4.9%
# A number is an active result; n = inactive; x = no result shown. An excerpt weighted towards active compounds, which were near 2.4% of everything screened.
SMILES,VIM-2 inhibitor,sPLA2-III inh,IMP-1 inhibitor,PfM18AAP inh,VIM-2 inh confirm,TEM-1 counter,IMP-1 inh conf
C[n+]1cc(C(=O)N2CCCCC2)ccc1/C=C/c1c[nH]c2ccccc12,n,n,4.9,n,14,0.5,5.6
COC(=O)c1cccc(OCC(C)CN2CCC(C(O)(c3ccccc3)c3ccccc3)CC2)c1 (centres undefined),x,n,x,x,x,x,x
CCCCC(=O)NNC(=O)c1c(O)c2ccccc2[nH]c1=O,n,n,n,n,x,x,x
O=C(C1CC1)N1CCC(Oc2cccc(C(=O)N3CCCCC3CCO)c2)CC1 (centres undefined),n,n,n,n,x,x,x
CC1CCN(C(=O)CSc2nnc(CNC(=O)COc3ccc(Cl)cc3)o2)CC1,n,n,35,n,n,n,n
CC(C)CNC(=S)NNC(=O)c1ccc2c(c1)OCO2,n,n,n,n,x,x,x
COCCCNc1nc(N)c([N+](=O)[O-])c(Nc2cc(OC)ccc2OC)n1,n,n,n,n,x,x,x
CC(C)n1cc(/C=N/Nc2ccc(Cl)c(C(=O)O)c2)c2ccccc21,10,x,35,n,8.0,n,28
Cc1cccc(C)c1NC(=O)COC(=O)c1c2c(nc3ccccc13)/C(=C\c1ccc3c(c1)OCO3)CCC2,20,n,17,n,n,n,n
O=C1/C(=C/c2cccnc2)SC(=S)N1c1ccc(O)cc1,9.2,n,6.0,n,11,n,n
CCn1c(=S)sc2c(=O)n(CC(=O)Nc3cccc(Cl)c3)c(C)nc21,n,n,n,n,x,x,x
CC(NC(=O)c1cccs1)C(S)c1ccccc1 (centres undefined),41,n,22,n,47,n,48
CCCn1c2ccccc2c2cnn(CC(=O)N3CCOCC3)c(=O)c21,n,n,n,n,x,x,x
O=C1CC(NCc2ccc3c(c2)OCO3)C(=O)N1CCc1ccccc1 (centres undefined),47,n,42,n,n,n,n
CC(C)NC(=O)c1cccc2c1-c1ccccc1C2=O,n,n,n,n,x,x,x
Cc1nn(C)c(C)c1N1C(=O)c2cccc3c(N)ccc(c23)C1=O,31,n,35,n,42,55,38
CC(=O)Nc1cccc(C(=O)OCC(=O)NNC(=O)c2ccc([N+](=O)[O-])cc2)c1,x,n,x,x,x,x,x
CC1=NN(C(N)=S)C(=O)C1N=Nc1ccc(F)cc1 (centres undefined),n,n,n,n,x,x,x
CN(C)c1ccc(/C=C/C(=O)c2cc(Cl)ccc2O)cc1,15,n,20,n,24,35,22
CCN1C(=O)c2cccc3c(N)ccc(c23)C1=O,48,n,43,n,45,51,35
CC1=C2NC(N)=[N+](Cc3ccccc3)CC2n2c(=O)n(-c3ccccc3)c(=O)n2C1 (centres undefined),x,n,x,x,x,x,x
CC(OC(=O)c1c2c(nc3ccccc13)/C(=C\c1ccc3c(c1)OCO3)CCC2)C(=O)Nc1ccc(S(N)(=O)=O)cc1 (centres undefined),18,x,13,n,15,29,10
O=C(CSc1nnc(-c2ccc(O)cc2)n1-c1ccccc1)CC(=O)Nc1ccccc1,16,n,7.9,33,n,n,n
c1nc(NCCN2CCOCC2)c2sc3nc(N4CCOCC4)c4c(c3c2n1)CCC4,9.5,n,7.6,n,16,n,n
CCCCCCn1c(=O)[nH]c2nc3cc(N)ccc3nc2c1=O,12,n,16,n,15,31,13
SMILES,VIM-2 inhibitor,sPLA2-III inh,IMP-1 inhibitor,PfM18AAP inh,VIM-2 inh confirm,TEM-1 counter,IMP-1 inh conf
CC(C)(C)c1ccc(-c2c(C(=O)O)c(C(=O)O)c3n2CSC3)cc1,20,n,20,n,17,n,12
Cc1nn(C)cc1NC(=O)C[C@H]1CC[C@H]2[C@@H](COc3ccc(NC(=O)Nc4ccccc4)cc3C(=O)N2C)O1,x,n,x,x,x,x,x
O=C(CSc1nc2ccccc2n1Cc1ccccc1)NN=Cc1c[nH]c2ccccc12,x,n,x,x,x,x,x
CCCCOCCCNC(=O)C[C@H]1C(=O)N(CCCOC)C2=CCCCC[C@]21C(=O)OC,x,n,x,x,x,x,x
CCN(CC)c1ccc(/C=C(\C#N)C(=O)NCc2ccco2)cc1,18,n,5.3,n,n,n,n
Cc1ccc(N2CCN(CC3CC=CCC3)CC2)cc1 (centres undefined),n,n,n,n,x,x,x
Cc1ccc(NC(=O)C2C(c3ccccc3)C=CC(c3ccccc3)C2C(=O)O)cc1 (centres undefined),46,n,85,n,n,n,61
CN(/N=C/c1ccc(N(C)C)cc1)C1=NS(=O)(=O)c2ccccc21,52,n,24,n,29,14,24
O=C(Cc1ccccc1)Nc1ccc2c(c1)CCC2,n,n,n,n,x,x,x
CC(Sc1nc2ccccc2s1)C(=O)Nc1nnc(C(C)C)s1 (centres undefined),n,x,n,n,x,x,x
COCCCNC(=O)C1=CCN(S(=O)(=O)c2ccc(C)cc2)CC1,n,n,n,n,x,x,x
COc1ccc(-c2cc(=O)oc3c(C)c(OCC(=O)NCCCn4ccnc4)ccc23)cc1,19,n,38,n,26,n,32
CC1Cc2ccccc2N1Cc1cc(=O)c(OCC(=O)NCCc2ccccc2)co1 (centres undefined),x,n,x,x,x,x,x
CCc1cc(=O)oc2cc(C)c(CN3CCCCC3)c(O)c12,13,n,19,n,n,n,n
CCN(CC)c1ccc(/C=C/C(=O)c2ccc(Br)cc2)cc1,14,n,8.0,n,33,48,31
N#CC1=C(N)S[C@H](C(=O)C23CC4CC(CC(C4)C2)C3)[C@H]1c1ccncc1,22,x,55,n,n,n,5.8
C[C@H](O)[C@@H]1CN2CCc3c([nH]c4ccccc34)[C@@H]2C[C@@H]1N(C)C(=O)OCc1ccccc1,x,n,x,x,x,x,x
O=C(CC(SCc1ccco1)c1ccc(O)cc1)c1cccs1 (centres undefined),n,n,16,n,9.2,n,n
Clc1ccc(-c2csc(N3CCOCC3)n2)cc1,n,n,n,n,x,x,x
COc1ccccc1-c1cnc(C(O)c2ccc(C(C)(C)C)cc2)[nH]1 (centres undefined),x,n,x,x,x,x,x
Cn1c(CC(=O)NN)c(Sc2ccccc2)c2ccccc21,n,n,n,n,x,x,x
Cc1ccc2nc3c(cc(C(=O)NCCCn4ccnc4)n3C)c(=O)n2c1,15,n,8.4,n,n,n,n
O=C(COc1cccc(Cl)c1)Nc1ccccc1N1CCCCC1,x,n,x,x,x,x,x
CN1/C(=C\C=C2/C(=O)Oc3ccccc3C2=O)C(C)(C)c2ccccc21,9.6,n,13,n,31,45,24
CCOc1ccc(-c2cc(C(=O)NCCCn3ccnc3)c3cc(Br)ccc3n2)cc1,17,n,33,n,21,n,41
CCc1cc(=O)oc2cc(C)c(CN3CCCC3)c(O)c12,15,n,20,n,18,n,8.8
